This is a sample that favours compounds with a hit; in the whole collection about 3.5% have one here.
MrgX1 antag: antagonists of human MrgX1 receptor, primary screen, HEK293 cells, Fluo-4 calcium flux | Mas-related G-protein coupled receptor member X1 (Homo sapiens), Q96LB2 | BAM8-22 antagonism; stronger effect = lower value | B-score at 10 µM | 1.3% of 310,000 active | AID 588676, 2011;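 active means calcium-response B-score plate-corrected more than 3 library SD below zero, starting fluorescence within 5 deviations, no agonist response on first addition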;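 further: peak minus trough fluorescence over baseline after final BAM8-22 challenge near maximal dose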
RGS4 pot: RGS4 potentiators or activators, primary screen, cell-based, HEK293 M3R inducible RGS4, calcium flux | carbachol calcium flux Fluo4; stronger effect = lower value | B-score at 10 µM | 0.92% of 310,000 active | AID 463111, 2010;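 active means B-score of the integrated calcium signal more than 4 SD below the library mean, with starting fluorescence not abnormally high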;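 further: negative B-score means reduced calcium response which marks RGS4 activation or potentiation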
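test system = HEK293 cells with stable M3R and inducible RGS4 | schedule = recording 10 s baseline at 1 Hz, 100 s post-agonist | technique = Fluo4-AM (2 µM) calcium-flux fluorescence, kinetic read | measure = Agonist-evoked peak-minus-minimum fluorescence over baseline, integrated ratio, B score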
RGS4 block: RGS4 inhibitors, primary screen, cell-based, HEK293 M3R inducible RGS4, calcium flux | Regulator of G-protein signaling 4 (Homo sapiens), P49798 | Fluo-4 calcium flux; stronger effect = higher value; triggered by carbachol at its EC20 | B-score at 10 µM | 0.45% of 310,000 active | AID 463165, 2010;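 active means B-score, a plate-corrected calcium signal, over three deviations above library mean, with baseline fluorescence within five deviations of library mean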;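 further: RGS4 expression induced by doxycycline in cells with stable M3 receptor; B-score is computed from the integrated fluorescence ratio over baseline after carbachol; higher B-score means a larger calcium signal and so more RGS4 inhibition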
Target sequence (P49798 whole entry, looked up): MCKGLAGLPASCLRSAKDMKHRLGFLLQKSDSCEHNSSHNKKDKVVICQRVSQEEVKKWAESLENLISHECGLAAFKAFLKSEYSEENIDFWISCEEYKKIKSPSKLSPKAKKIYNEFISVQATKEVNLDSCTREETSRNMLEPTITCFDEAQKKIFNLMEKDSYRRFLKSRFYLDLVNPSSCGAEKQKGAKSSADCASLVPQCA
MrgX1 allo act: positive allosteric modulators of MrgX1, primary screen, HEK293 cells, Fluo-4 calcium flux; FDSS; stronger effect = higher value; Mas-related G-protein coupled receptor member X1 (Homo sapiens), Q96LB2; AID 588675, 2011; B-score at 10 µM; 0.63% of 310,000 active;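 active means plate-corrected calcium response at least 3 library SD above typical, normal starting fluorescence, not activating the receptor alone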;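 further: compound read alongside a low EC10 to EC30 dose of BAM8-22 agonist; peak minus trough fluorescence over baseline measured at the second addition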
MrgX1 ag: agonists of human MrgX1 receptor, primary screen, HEK293 cells, Fluo-4 calcium flux; Mas-related G-protein coupled receptor member X1 (Homo sapiens), Q96LB2; Fluo-4 calcium fluorescence, agonist mode; stronger effect = higher value; B-score at 10 µM; 0.44% of 310,000 active;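 active means calcium response B-score plate-corrected fluorescence ratio at least 3 library SD, with starting fluorescence B-score inside 5 SD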
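Material: MrgX1-expressing HEK293 cells / Dosing: compound as first of three additions / Incubation: overnight seeding, then 1 h dark dye loading / Signal: Fluo-4 NW calcium fluorescence / Evaluation: B-scored fluorescence response ratio / Benchmarks: positive and negative control wells on each plate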
An asterisk follows results filed as active.

COc1cc2c(cc1OC)-c1cc(Nc3cccc(F)c3)nc(=O)n1CC2 was read as RGS4 pot inactive and RGS4 block inactive.
Screening Cc1ccc(N2C(=S)SC3CS(=O)(=O)CC32)cc1 (centres undefined) returned MrgX1 antag -5.49*, RGS4 pot inactive, RGS4 block inactive, MrgX1 allo act inactive and MrgX1 ag inactive.
`C=CCOc1ccccc1CN1CCC(Oc2cc(C(=O)NC3CC3)ccc2OC)CC1` gave MrgX1 antag inactive, RGS4 pot inactive, RGS4 block inactive, MrgX1 allo act inactive and MrgX1 ag inactive.
For COc1ccccc1C(=O)NC(=Nc1nc2ccccc2o1)NC(=O)c1ccccc1OC the results were MrgX1 antag inactive, RGS4 pot -7.21*, RGS4 block inactive, MrgX1 allo act inactive and MrgX1 ag inactive.
`COc1ccc(C(=O)NNC(=O)C2CCCN(C3CC(=O)N(c4ccccc4)C3=O)C2)cc1` (centres undefined) gave MrgX1 antag inactive, RGS4 pot inactive, RGS4 block inactive, MrgX1 allo act inactive and MrgX1 ag inactive.
`CN1CC=C2C(C#N)=C(N)C(C#N)(C#N)C(Cc3ccccc3)C2C1` (centres undefined) gave MrgX1 antag inactive, RGS4 pot inactive, RGS4 block inactive, MrgX1 allo act inactive and MrgX1 ag 35.6*.
For CCC/C(O)=C1\C(=O)CC(c2ccccc2)CC1=NC(C)C(=O)O (centres undefined) the results were MrgX1 antag inactive, RGS4 pot inactive, RGS4 block inactive, MrgX1 allo act inactive and MrgX1 ag inactive.
CCOC(=O)CSc1nc2sc3c(c2c(=O)n1C1CCCCC1)CCN(C)C3 was read as MrgX1 antag inactive, RGS4 pot -10.5*, RGS4 block inactive, MrgX1 allo act inactive and MrgX1 ag inactive.
For Nc1cc(N)c(OCC(F)(F)F)cc1OCC(F)(F)F the results were MrgX1 antag inactive, RGS4 pot inactive, RGS4 block 6.74*, MrgX1 allo act inactive and MrgX1 ag inactive.
`Cc1[nH]c2ccccc2c1C1(O)C(=O)N(C(C)C)c2ccccc21` (centres undefined) gave MrgX1 antag inactive, RGS4 pot inactive, RGS4 block inactive, MrgX1 allo act inactive and MrgX1 ag inactive.
Screening COc1cc(/C=N/NC(=O)c2ccccn2)ccc1OC(=O)c1ccccc1Br returned MrgX1 antag inactive, RGS4 pot -8.12*, RGS4 block inactive, MrgX1 allo act inactive and MrgX1 ag inactive.
COc1ccc(Cl)cc1NC(=O)CCNC(=O)OCc1ccccc1 was read as MrgX1 antag inactive, RGS4 pot inactive, RGS4 block inactive, MrgX1 allo act inactive and MrgX1 ag inactive.
Cc1ccccc1-n1c(SCc2c(C)noc2C)nnc1-c1c[nH]c2ccccc12 was read as MrgX1 antag -4.54*, RGS4 pot inactive, RGS4 block inactive, MrgX1 allo act inactive and MrgX1 ag inactive.
Cc1ccc(O)c(N=Cc2cc(Cc3ccccc3)cc([N+](=O)[O-])c2O)c1 was read as RGS4 pot -7.2* and RGS4 block inactive.
Screening CC(=O)n1c(-c2ccccc2)c(CO)c2ccccc21 returned MrgX1 antag inactive, RGS4 pot inactive, RGS4 block inactive, MrgX1 allo act 21.6* and MrgX1 ag inactive.
For Cc1ccc(OCC(=O)N2CCc3ccccc3C2)cc1 the results were MrgX1 antag inactive, RGS4 pot inactive, RGS4 block inactive, MrgX1 allo act inactive and MrgX1 ag inactive.
For COc1ccc(-c2csc3[nH]c(=S)n(-c4ccccc4)c(=O)c23)cc1OC the results were MrgX1 antag inactive, RGS4 pot inactive, RGS4 block inactive, MrgX1 allo act inactive and MrgX1 ag inactive.
